Assay outcomes as filed in PubChem.
In the library only some 2.6% were active in any assay of this set; here they are far more common.
SENP6 inh: inhibitors of human SENP6 protease | Q9GZR1 | Recombinant SENP6 catalytic domain, aminoluciferin luminescence | inhibition, % at 10 µM | 330,000 tested, 1.8% active | AID 2599;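 active means inhibition above about 50% at the single tested dose, limit read from the data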;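 further: plate controls were DMSO wells with enzyme for no effect and DMSO wells lacking enzyme for full effect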
UCH37 DUB inh: inhibitors of human deubiquitinating enzyme UCH37. 330,000 tested, 0.33% active. inhibition, % (test concentration not listed). purified proteasome/UCH37, Ub-AMC cleavage fluorescence. Q9Y5K5;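 active means mean inhibition over replicate wells above about 20%, limit read from the data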;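 further: 0% = compound-free wells with enzyme and 100% = wells lacking proteasome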
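system = Proteasome-associated human UCH37 deubiquitinase | amount = 0.15 nM proteasome as dispensed | medium = pH 7.4 Tris-HCl (50 mM) with ovalbumin, ATP-MgCl2, DTT | incubation = 30 min preincubation with enzyme, 25 min cleavage at room temperature | detection = AMC fluorescence 355/460 nm | read-out basis = percent inhibition | controls = no-proteasome and no-compound wells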
SENP1 inh: SENP1 (human) catalytic domain inhibition | Q9P0U3 | recombinant SENP1 catalytic domain, CyPet-SUMO1-YPet FRET cleavage | inhibition, % at 10 µM | 360,000 tested, 0.21% active | AID 624204;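 active means inhibition at least 30% at 10 µM, raw YFP signal under a set limit, fluorescence ratio 0.5 to 1.5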;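 further: 0% = enzyme with DMSO and 100% = no enzyme wells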
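material = recombinant human SENP1 catalytic domain, His6-tagged | quantity = 20 pM enzyme | reagent = 25 nM SUMO1 FRET substrate | compound dosing = 10 µM single point, 0.5% DMSO | timing = 50 min enzyme reaction, room temperature, light-protected | detection = FRET, CFP and YFP emission | control set = no-enzyme low, enzyme-DMSO high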
SENP8 block-1: inhibitors of human SENP8 protease | Q96LD8 | purified SENP8, Z-RLRGG-aminoluciferin cleavage, luminescence | inhibition, % at 10 µM | 330,000 tested, 1.2% active | AID 2540; in the data active means inhibition above about 50%
SENP7 block: inhibitors of human SENP7 protease; Q9BQF6; recombinant SENP7, Z-RLRGG-aminoluciferin luminescence, 40 min; inhibition, % at 5 µM; 330,000 tested, 1.5% active; AID 434973;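 active means inhibition above about 50% at the single test dose, limit read from the data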;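 further: plate controls were DMSO with enzyme for no effect and no enzyme buffer wells for full effect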
Target sequence (Q9BQF6 706-1050 limits assumed): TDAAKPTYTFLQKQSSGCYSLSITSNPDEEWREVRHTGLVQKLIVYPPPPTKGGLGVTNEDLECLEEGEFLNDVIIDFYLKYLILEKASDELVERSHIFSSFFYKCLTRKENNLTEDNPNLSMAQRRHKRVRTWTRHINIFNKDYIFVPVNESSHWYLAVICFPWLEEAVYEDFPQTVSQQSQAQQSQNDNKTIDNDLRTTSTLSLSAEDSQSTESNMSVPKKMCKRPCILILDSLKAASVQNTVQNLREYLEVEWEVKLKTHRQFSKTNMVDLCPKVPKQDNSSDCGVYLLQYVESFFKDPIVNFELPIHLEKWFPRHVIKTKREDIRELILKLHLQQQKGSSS
SENP8 block-2: SENP8 (human) protease inhibition; Q96LD8; recombinant SENP8, Nedd8 substrate fluorescence; inhibition, % at 20 µM; 360,000 tested, 0.64% active; AID 602440; in the data active means inhibition mostly above about 40%, no sharp cut-off; inactive means mostly below about 27%
SENP8 conf: human SENP8 inhibition, confirmed; AID 488912; shares compounds with SENP7 block; inhibition, % at 12.5 µM; Recombinant SENP8, Z-RLRGG-aminoluciferin luminescence, 60 min; 6,200 tested, 40% active;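 active means mean inhibition across replicates above about 50%, limit read from the data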
SENP6 confirm: human SENP6 inhibition, confirmed; 6,200 tested, 58% active; inhibition, % at 12.5 µM; shares compounds with SENP7 block; recombinant SENP6, Z-RLRGG-aminoluciferin luminescence
SENP7 conf: confirmation of human SENP7 protease inhibitors; shares compounds with SENP7 block; 6,200 tested, 69% active; recombinant SENP7, Z-RLRGG-aminoluciferin luminescence, 40 min; inhibition, % at 12.5 µM
Casp3 SENP sel: caspase-3 inhibition (SENP selectivity assay); purified caspase-3, Z-DEVD-aminoluciferin luminescence, 60 min; shares compounds with SENP7 block; inhibition, % at 12.5 µM; 6,200 tested, 60% active;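 active means mean inhibition above about 50%, limit read from the data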;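 further: plate controls were enzyme with DMSO for no effect and wells without caspase-3 for full effect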
Luc interf: interferes with luciferase luminescence in SENP counter-screen. 6,200 tested, 39% active. inhibition, % at 12.5 µM. shares compounds with SENP7 block. AID 488919. Pre-incubated SENP8/Z-RLRGG-aminoluciferin, luciferase luminescence interference;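 active means mean inhibition above about 50% when retested at one dose, limit read from the data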;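 further: plate controls were DMSO wells with completed reaction for no effect and substrate without enzyme for full effect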
* marks the source's active call; other numbers are inactive results.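 How the source made its calls, unless noted: active means mean inhibition above about 50% in the one-dose retest (limit read from the data); inactive means the rest.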

What do the screens show for `COc1cc(/C=N/N2CCOCC2)ccc1OC(=O)c1ccco1`?
SENP6 inh: 60.0*; SENP1 inh: 1.2; SENP8 block-1: 39.8; SENP7 block: 69.5*; SENP8 block-2: -1.8; SENP8 conf: 59.6*; SENP6 confirm: 56.7*; SENP7 conf: 88.2*; Casp3 SENP sel: 67.2*; Luc interf: 76.8*

How did Cc1ccc(-n2ncc3c(NNC(=O)c4ccco4)ncnc32)c(C)c1 do in these assays?
SENP6 inh: -17.4; UCH37 DUB inh: 2.1; SENP1 inh: -14.1; SENP8 block-1: -3.2; SENP7 block: -12.6; SENP8 block-2: -8.3

Results for c1ccc(-c2cn3c(n2)-c2ccccc2C3)cc1 ?
SENP6 inh: 96.4*; UCH37 DUB inh: -5.2; SENP1 inh: -1.1; SENP8 block-1: 96.0*; SENP7 block: 97.2*; SENP8 block-2: -41.8; SENP8 conf: 98.9*; SENP6 confirm: 99.7*; SENP7 conf: 102.7*; Casp3 SENP sel: 98.8*; Luc interf: 96.7*

What do the screens show for `Cc1cccc(-c2nc3ccccc3c(=O)[nH]2)c1`?
SENP6 inh: 9.1; UCH37 DUB inh: -0.3; SENP1 inh: -4.3; SENP8 block-1: 1.2; SENP7 block: 8.6; SENP8 block-2: -15.3

Results for CC1CN(C(=O)c2ccc(Cl)c(S(=O)(=O)NCc3ccco3)c2)CC(C)O1 (centres undefined) ?
SENP6 inh: -3.8; UCH37 DUB inh: 1.5; SENP1 inh: 1.7; SENP8 block-1: 0.1; SENP7 block: -7.4; SENP8 block-2: 2.7

Results for Cc1ccc(C(=O)N2CCc3ccccc32)o1 ?
SENP6 inh: 90.7*; UCH37 DUB inh: 3.4; SENP1 inh: 1.1; SENP8 block-1: 87.6*; SENP7 block: 91.1*; SENP8 block-2: 6.9; SENP8 conf: 90.7*; SENP6 confirm: 90.8*; SENP7 conf: 98.4*; Casp3 SENP sel: 94.7*; Luc interf: 89.3*

Results for O=C(Nc1ccc(F)cc1F)c1cc2ccccc2oc1=O ?
SENP6 inh: 27.7; UCH37 DUB inh: 1.9; SENP1 inh: 2.8; SENP8 block-1: 6.6; SENP7 block: 62.6*; SENP8 block-2: 17.2; SENP8 conf: 6.8; SENP6 confirm: 5.7; SENP7 conf: 46.0; Casp3 SENP sel: 53.5*; Luc interf: 23.4

How did c1ccc(CCNc2nc(-c3ccccn3)cs2)cc1 do in these assays?
SENP6 inh: 51.8*; UCH37 DUB inh: 3.7; SENP1 inh: 3.1; SENP8 block-1: 29.1; SENP7 block: 43.0; SENP8 block-2: -6.1; SENP8 conf: 2.3; SENP6 confirm: -2.3; SENP7 conf: -2.0; Casp3 SENP sel: 3.7; Luc interf: 11.5

Results for CC(=O)Oc1ccccc1/C=C/c1nc2ccccc2c(=O)o1 ?
SENP6 inh: 75.6*; UCH37 DUB inh: -2.0; SENP1 inh: 3.1; SENP8 block-1: 65.5*; SENP7 block: 66.1*; SENP8 block-2: -41.3; SENP8 conf: 77.4*; SENP6 confirm: 74.1*; SENP7 conf: 89.7*; Casp3 SENP sel: 93.8*; Luc interf: 56.6*

What do the screens show for `O=C(Nc1ccc2c(c1)OCCO2)c1cc(F)c(F)cc1Cl`?
SENP6 inh: -3.1; UCH37 DUB inh: 3.1; SENP1 inh: 1.1; SENP8 block-1: -19.9; SENP7 block: 12.5; SENP8 block-2: 23.4

How did Clc1ccc(C=NNc2nnc(Cl)c3ccccc23)cc1 do in these assays?
UCH37 DUB inh: 2.3

What do the screens show for `Fc1ccc(NC(=S)Nc2ccccc2Cl)cc1`?
SENP6 inh: 7.9; UCH37 DUB inh: -1.2; SENP1 inh: 1.5; SENP8 block-1: -4.0; SENP7 block: 9.8; SENP8 block-2: -194.1
